pIC50: −log10 of the molar value. Values belong to the compound of their own block, whether it stands above or below them. Activity calls are given as the source filed them. The calls are words filed in the database; no cut-off is given here.
Tests used:
[1] = target: T1, Serine/threonine-protein kinase 3 (Homo sapiens, UniProt Q13188); test: Inhibition of recombinant His-tagged full-length MST2 (unknown origin) expressing in Escherichia coli assessed as GST-tagged MOB1a phosphorylation level incubated for 30 mins by immunoblot analysis
T1 sequence (Q13188 whole entry): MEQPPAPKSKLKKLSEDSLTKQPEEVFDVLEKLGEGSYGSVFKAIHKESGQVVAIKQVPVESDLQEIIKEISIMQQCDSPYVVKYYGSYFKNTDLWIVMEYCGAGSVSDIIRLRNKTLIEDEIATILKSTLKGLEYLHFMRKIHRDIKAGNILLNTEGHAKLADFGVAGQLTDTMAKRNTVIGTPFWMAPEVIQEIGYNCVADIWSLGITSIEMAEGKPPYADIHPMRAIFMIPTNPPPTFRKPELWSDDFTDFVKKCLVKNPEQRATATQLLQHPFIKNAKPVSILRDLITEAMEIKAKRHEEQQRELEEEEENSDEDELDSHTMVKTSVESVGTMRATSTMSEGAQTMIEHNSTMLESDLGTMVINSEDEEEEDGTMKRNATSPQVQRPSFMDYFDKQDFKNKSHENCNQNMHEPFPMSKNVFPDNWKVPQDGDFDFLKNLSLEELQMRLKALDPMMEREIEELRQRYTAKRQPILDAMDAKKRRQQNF

Mus musculus [2] = test: Protection against APAP induced liver injury in mouse assessed as liver centrilobular necrosis at 250 mg/kg, ip administered at 3.5 hrs; format: functional, organism-based
Mus musculus [3] = test: Protection against APAP induced liver injury in mouse assessed as decrease in ALT level at 250 mg/kg, ip administered at 2.5 hrs; format: functional, organism-based; conditions: Serum
Mus musculus [4] = test: Protection against APAP induced liver injury in mouse assessed as liver centrilobular necrosis at 250 mg/kg, ip administered at 2.5 hrs; format: functional, organism-based
Mus musculus [5] = test: Protection against APAP induced liver injury in mouse assessed as liver centrilobular necrosis at 250 mg/kg, ip administered at 1.5 hrs; format: functional
Summary of the method: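 Wild-type mice were given APAP orally. NAC at 250 mg/kg was then injected intraperitoneally at 1.5, 2.5 or 3.5 h after APAP. Liver centrilobular necrosis was then assessed.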

Mus musculus [6] = test: Protection against APAP induced liver injury in mouse assessed as decrease in ALT level at 250 mg/kg, ip administered at 1.5 hrs; format: functional, organism-based; conditions: Serum

pIC50 [1]: 6.22
SMILES: CN1C(=O)c2sccc2N(C)c2nc(Nc3ccc(S(C)(=O)=O)cc3)ncc21

pIC50 [1]: 5.94
SMILES: CSc1ccc(Nc2ncc3c(n2)N(C)c2ccsc2C(=O)N3C)cc1

The next lines start with the compound.

SMILES: CN1CCC(NS(=O)(=O)c2ccc(Nc3ncc4c(n3)N(C)c3ccsc3C(=O)N4C)cc2)CC1
pIC50 [1]: 5.42

SMILES: CN1C(=O)c2sccc2N(C)c2nc(Nc3ccc(S(=O)(=O)NC4CC4)cc3)ncc21
pIC50 [1]: 6.68

SMILES: CC(=O)N[C@@H](CS)C(=O)O [ACETYLCYSTEINE]
Activity (Mus musculus [2]): inactive
Activity (Mus musculus [3]): Active
Activity (Mus musculus [4]): inactive
Activity (Mus musculus [5]): Active
Activity (Mus musculus [5]; record 2): 80%
Activity (Mus musculus [6]): Active

Reference: ChEMBL document CHEMBL5705905, “Pharmacological targeting of kinases MST1 and MST2 augments tissue repair and regeneration” (Sci Transl Med, 2016)
